Experimental findings from ChEMBL document CHEMBL3244429, “Antischistosomal effects of 5-(2,4,5-trichlorophenyl)hydantoin and related compounds” (J Med Chem, 1977) are described below.

In data set [1] the test system is Schistosoma mansoni. In words: Antischistosomal activity against Schistosoma mansoni Puerto Rican infected mouse assessed as reduction in live schistosomes at 314 mg/kg/day, through diet for 14 days. It counts as functional. The note with it: 336 h. The procedure, abridged: (§1)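 Mice carrying a Puerto Rican strain of S. mansoni received drug mixed into a powdered diet for 14 days, with dose expressed as mg/kg per day. The read-out was the reduction in live schistosomes in the infected mice.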

The test system of data set [2] is Schistosoma mansoni. The data set is described as follows: Antischistosomal activity against Schistosoma mansoni Puerto Rican infected mouse assessed as infected mouse at 314 mg/kg/day, through diet for 14 days. It counts as functional. The procedure, abridged: as §1
The test system of data set [3] is Schistosoma mansoni. In words: Antischistosomal activity against Schistosoma mansoni Puerto Rican infected mouse assessed as reduction in live schistosomes at 305 mg/kg/day, through diet for 14 days. It counts as functional. The note with it: 336 h. The gist of the method:
as §1

The subject of data set [4] is Schistosoma mansoni. The data set is described as follows: Antischistosomal activity against Schistosoma mansoni Puerto Rican infected mouse assessed as infected mouse at 305 mg/kg/day, through diet for 14 days. It counts as functional. The procedure, abridged:
as §1

Data set [5] relates to Schistosoma mansoni. The data set is described as follows: Antischistosomal activity against Schistosoma mansoni Puerto Rican infected mouse assessed as reduction in live schistosomes at 288 mg/kg/day, through diet for 14 days. As to conditions: 336 h. It counts as functional. The procedure, abridged: as §1
Data set [6] concerns Schistosoma mansoni. The data set is described as follows: Antischistosomal activity against Schistosoma mansoni Puerto Rican infected mouse assessed as infected mouse at 288 mg/kg/day, through diet for 14 days. It counts as functional. The procedure, abridged:
as §1

Data set [7] deals with Schistosoma mansoni. In words: Antischistosomal activity against Schistosoma mansoni Puerto Rican infected mouse assessed as infected mouse at 265 mg/kg/day, through diet for 14 days. It counts as functional. The procedure, abridged:
as §1

The test system of data set [8] is Schistosoma mansoni. In words: Antischistosomal activity against Schistosoma mansoni Puerto Rican infected mouse assessed as reduction in live schistosomes at 265 mg/kg/day, through diet for 14 days. It counts as functional. As to conditions: 336 h. The gist of the method:
as §1

In data set [9] the test system is Schistosoma mansoni. The data set is described as follows: Antischistosomal activity against Schistosoma mansoni Puerto Rican infected mouse assessed as reduction in live schistosomes at 297 mg/kg/day, through diet for 14 days. It counts as functional. As to conditions: 336 h. The gist of the method: as §1
The subject of data set [10] is Schistosoma mansoni. In words: Antischistosomal activity against Schistosoma mansoni Puerto Rican infected mouse assessed as infected mouse at 297 mg/kg/day, through diet for 14 days. It counts as functional. The gist of the method: as §1
Data set [11] deals with Schistosoma mansoni. In words: Antischistosomal activity against Schistosoma mansoni Puerto Rican infected mouse assessed as reduction in live schistosomes at 336 mg/kg/day, through diet for 14 days. It counts as functional. The note with it: 336 h. The procedure, abridged: as §1
For data set [12], the system named is Schistosoma mansoni. In words: Antischistosomal activity against Schistosoma mansoni Puerto Rican infected mouse assessed as infected mouse at 336 mg/kg/day, through diet for 14 days. It counts as functional. The gist of the method:
as §1

The test system of data set [13] is Schistosoma mansoni. The data set is described as follows: Antischistosomal activity against Schistosoma mansoni Puerto Rican infected mouse assessed as reduction in live schistosomes at 140 mg/kg/day, through diet for 14 days. It counts as functional. The note with it: 336 h. The procedure, abridged:
as §1

Data set [14] can be described thus: Toxicity in mouse po dosed through diet for 14 days. It counts as organism-based. As to conditions: in vivo. The procedure, abridged:
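Mice infected with a Puerto Rican strain of *Schistosoma mansoni*; drug mixed into a powdered diet and fed orally for 14 days; doses expressed as mg/kg per day.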

Data set [15] deals with Schistosoma mansoni. In words: Antischistosomal activity against Schistosoma mansoni Puerto Rican infected mouse assessed as infected mouse at 140 mg/kg/day, through diet for 14 days. It counts as functional. The gist of the method:
as §1

Data set [16] relates to Schistosoma mansoni. The data set is described as follows: Antischistosomal activity against Schistosoma mansoni Puerto Rican infected mouse assessed as infected mouse at 396 mg/kg/day, through diet for 14 days. It counts as functional. The procedure, abridged: as §1
For data set [17], the system named is Schistosoma mansoni. The data set is described as follows: Antischistosomal activity against Schistosoma mansoni Puerto Rican infected mouse assessed as reduction in live schistosomes at 396 mg/kg/day, through diet for 14 days. It counts as functional. As to conditions: 336 h. The procedure, abridged:
as §1

In data set [18] the test system is Schistosoma mansoni. The data set is described as follows: Antischistosomal activity against Schistosoma mansoni Puerto Rican infected mouse assessed as reduction in live schistosomes at 298 mg/kg/day, through diet for 14 days. It counts as functional. The note with it: 336 h. The gist of the method: as §1
For data set [19], the system named is Schistosoma mansoni. In words: Antischistosomal activity against Schistosoma mansoni Puerto Rican infected mouse assessed as infected mouse at 298 mg/kg/day, through diet for 14 days. It counts as functional. The gist of the method: as §1
Data set [20] has as its system Schistosoma mansoni. The data set is described as follows: Antischistosomal activity against Schistosoma mansoni Puerto Rican infected mouse assessed as reduction in live schistosomes at 349 mg/kg/day, through diet for 14 days. As to conditions: 336 h. It counts as functional. The gist of the method: as §1
In data set [21] the test system is Schistosoma mansoni. The data set is described as follows: Antischistosomal activity against Schistosoma mansoni Puerto Rican infected mouse assessed as infected mouse at 349 mg/kg/day, through diet for 14 days. It counts as functional. The gist of the method: as §1
The subject of data set [22] is Schistosoma mansoni. In words: Antischistosomal activity against Schistosoma mansoni Puerto Rican infected mouse assessed as reduction in live schistosomes at 301 mg/kg/day, through diet for 14 days. It counts as functional. As to conditions: 336 h. The gist of the method:
as §1

In data set [23] the test system is Schistosoma mansoni. In words: Antischistosomal activity against Schistosoma mansoni Puerto Rican infected mouse assessed as infected mouse at 301 mg/kg/day, through diet for 14 days. It counts as functional. The gist of the method: as §1

Each structure is given as a SMILES string.

Usually inhibition in vivo stands for the change of the read-out against control, counted positive when it falls. Consider `CC1(c2ccc([N+](=O)[O-])cc2)NC(=O)NC1=O` (stereo not drawn), for which, in the data set on Schistosoma mansoni [1], the inhibition in vivo at 314 mg/kg/day came to 0%. Further, in the data set on Schistosoma mansoni [2], the Activity is recorded as 100%.

Take `O=C1NC(=O)C(c2c(Cl)ccc(Cl)c2Cl)N1` (stereo not drawn): in the data set on Schistosoma mansoni [3], the inhibition in vivo at 305 mg/kg/day is 0%. Further, the Activity in the data set on Schistosoma mansoni [4] is listed as 100%.

Take `C[N+](C)(C)CCCN1C(=O)NC(c2cc(Cl)c(Cl)cc2Cl)C1=O.[I-]` (stereo not drawn): the inhibition in vivo at 288 mg/kg/day with Schistosoma mansoni [5] was 13%. Further, the Activity in the data set on Schistosoma mansoni [6] is 100%.

On to `CN1C(=O)NC(c2cc(Cl)c(Cl)cc2Cl)C1=O` (stereo not drawn), for which the Activity in the data set with Schistosoma mansoni [7] is reported as 33%. Also, in the data set with Schistosoma mansoni [8], the inhibition in vivo at 265 mg/kg/day worked out at 83%.

For the compound `CC1(c2cc(Cl)c(Cl)cc2Cl)NC(=O)NC1=O` (stereo not drawn), the inhibition in vivo at 297 mg/kg/day in the data set on Schistosoma mansoni [9] came out at 90%. Moreover, in the data set with Schistosoma mansoni [10], the Activity worked out at 66%.

Take `CN1C(=O)C(c2cc(Cl)c(Cl)cc2Cl)N(C)C1=O` (stereo not drawn): the inhibition in vivo at 336 mg/kg/day in the data set with Schistosoma mansoni [11] was 88%. In addition, in the data set on Schistosoma mansoni [12], the Activity is 83%.

As to `CCN(CC)CCNc1ccc(C)c2sc3ccccc3c(=O)c12.Cl` [LUCANTHONE HYDROCHLORIDE], the inhibition in vivo at 140 mg/kg/day with Schistosoma mansoni [13] was 71%. In addition, the MTD at 336 h in data set [14] came to 140 mg/kg. Also, the Activity with Schistosoma mansoni [15] is 90%.

With `CN1C(=O)NC(=O)C1c1cc(Cl)c(Cl)cc1Cl` (stereo not drawn), the Activity with Schistosoma mansoni [16] was determined as 83%. Also, in the data set with Schistosoma mansoni [17], the inhibition in vivo at 396 mg/kg/day was 71%.

Take `CC1(c2cccc([N+](=O)[O-])c2)NC(=O)NC1=O` (stereo not drawn): in the data set on Schistosoma mansoni [18], the inhibition in vivo at 298 mg/kg/day worked out at 0%. For the same compound, in the data set with Schistosoma mansoni [19], the Activity is 100%.

Consider `Cc1cc(Cl)c(Cl)cc1C1(C)NC(=O)NC1=O` (stereo not drawn), for which, in the data set on Schistosoma mansoni [20], the inhibition in vivo at 349 mg/kg/day is 48%. For the same compound, the Activity with Schistosoma mansoni [21] was found to be 100%.

`CC1(c2ccc(Cl)cc2Cl)NC(=O)NC1=O` (stereo not drawn): the inhibition in vivo at 301 mg/kg/day in the data set with Schistosoma mansoni [22] stood at 8%. In the data set with Schistosoma mansoni [23], the Activity amounted to 100%.
